# Screens deposited in PubChem by Johns Hopkins Ion Channel Center.
# MrgX1 allo act: allosterically activates human MrgX1 receptor signaling; hit rate 0.63% among 310,000; B-score at 10 µM; MrgX1-HEK293, Fluo-4 calcium flux, FDSS; active compounds read high; Q96LB2;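 active = plate-corrected calcium response at least 3 library SD above typical, normal starting fluorescence, not activating the receptor alone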;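 also: compound read alongside a low EC10 to EC30 dose of BAM8-22 agonist; peak minus trough fluorescence over baseline measured at the second addition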
# Target sequence (Q96LB2 whole entry, looked up): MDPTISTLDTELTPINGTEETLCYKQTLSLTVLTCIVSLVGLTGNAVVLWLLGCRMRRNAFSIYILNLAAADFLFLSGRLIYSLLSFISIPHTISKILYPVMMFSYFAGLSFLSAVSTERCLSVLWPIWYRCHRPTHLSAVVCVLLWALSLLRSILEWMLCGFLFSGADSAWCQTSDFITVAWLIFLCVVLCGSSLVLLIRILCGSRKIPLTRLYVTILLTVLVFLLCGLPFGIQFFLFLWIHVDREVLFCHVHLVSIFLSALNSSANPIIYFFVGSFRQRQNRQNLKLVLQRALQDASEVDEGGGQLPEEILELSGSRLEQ
# MrgX1 antag: blocks BAM8-22 activation of human MrgX1 receptor; Q96LB2; MRGX1-HEK293 calcium flux, Fluo-4, BAM8-22 antagonism; active compounds read low; B-score at 10 µM; hit rate 1.3% among 310,000;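 active = calcium-response B-score plate-corrected more than 3 library SD below zero, starting fluorescence within 5 deviations, no agonist response on first addition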;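 also: peak minus trough fluorescence over baseline after final BAM8-22 challenge near maximal dose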
# RGS4 block: human RGS4 inhibition; P49798; HEK293 M3R/RGS4 inducible, Fluo-4 calcium flux; active compounds read high; triggered by carbachol at its EC20; B-score at 10 µM; hit rate 0.45% among 310,000; AID 463165;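 active = B-score, a plate-corrected calcium signal, over three deviations above library mean, with baseline fluorescence within five deviations of library mean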;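 also: RGS4 expression induced by doxycycline in cells with stable M3 receptor; B-score is computed from the integrated fluorescence ratio over baseline after carbachol; higher B-score means a larger calcium signal and so more RGS4 inhibition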
# MrgX1 agonist: human MrgX1 receptor agonism, primary screen; Q96LB2; hit rate 0.44% among 310,000; MrgX1-HEK293 cells, Fluo-4 calcium fluorescence, agonist mode; active compounds read high; B-score at 10 µM;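 active = calcium response B-score plate-corrected fluorescence ratio at least 3 library SD, with starting fluorescence B-score inside 5 SD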
#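 Material: MrgX1-expressing HEK293 cells; input: 15,000 cells per well; doses: test compound given as first of three sequential additions; schedule: overnight plating before 1 h dye loading; technique: Fluo-4 NW calcium-flux fluorescence, kinetic read; evaluation: baseline-normalised fluorescence change ratio, B-scored; control set: plate-wise positive and negative controls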
# RGS4 act: potentiators or activators of RGS4. HEK293 M3R/inducible RGS4, carbachol calcium flux Fluo4; active compounds read low. B-score at 10 µM. hit rate 0.92% among 310,000. AID 463111;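 active = B-score of the integrated calcium signal more than 4 SD below the library mean, with starting fluorescence not abnormally high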;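 also: negative B-score means reduced calcium response which marks RGS4 activation or potentiation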
#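 Detection: kinetic calcium fluorescence imaging with Fluo4-AM dye, 2 µM / Material: HEK293 cells with stable M3R and inducible RGS4 / Schedule: recording 10 s baseline at 1 Hz, 100 s post-agonist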
# RGS4 activ val: confirmation of RGS4 activators. shares compounds with RGS4 act. HEK293 M3R/RGS4 inducible, carbachol calcium flux Fluo4. hit rate 89% among 1,100. inhibition, % at 10 µM;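 active = inhibition above 3 SD of the buffer control wells, cut at about 41% in these data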;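 also: signal is the integrated peak-minus-minimum Fluo4 fluorescence over baseline ratio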
# RGS4 act ctr: RGS4 activator counter-screen hit in non-induced cells | shares compounds with RGS4 act | HEK293 M3R non-induced RGS4, Fluo4 calcium flux; after carbachol challenge at its EC90 | inhibition, % at 10 µM | hit rate 82% among 1,100 | AID 602283;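 active = inhibition exceeding 3 SD of buffer-only control wells, cut at about 26% in these data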;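 also: percent drop in integrated peak-minus-baseline over baseline Fluo4 ratio after carbachol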
# A number is an active result; n = inactive; x = no result shown. Sampled rows, rich in hits. Any-hit rate of the full collection: about 3.5%.
SMILES,MrgX1 allo act,MrgX1 antag,RGS4 block,MrgX1 agonist,RGS4 act,RGS4 activ val,RGS4 act ctr
CCOC(=O)N1CCN(c2ccnc3cc(Cl)ccc23)CC1,n,n,n,n,-13,92,95
Cc1ccc(O)c(C(=O)c2cnc(/N=C(\N)N(C)C)nc2)c1,n,n,n,n,-8.8,90,69
O=C(CCN1C(=O)c2ccccc2S1(=O)=O)N1CCN(c2ccccc2)CC1,n,n,n,n,n,x,x
CC(C)C(O)(CC#CCN1CCCC1)c1ccccc1 (stereo not given),n,n,n,n,-9.21,92.0,44.3
CCC(=O)C1CCCN(C(=O)c2ccc3nc(-c4cccc(OC)c4)oc3c2)C1 (stereo not given),n,n,n,n,n,x,x
N#Cc1ccccc1S(=O)(=O)N1CCN(C(=O)C2CCCC2)CC1,n,n,n,n,n,x,x
CCN(CC)CCSc1nnc2c3cc(C)ccc3n(Cc3ccccc3)c2n1,n,n,n,n,-11,93,85
COc1cccc(CC(NC(C)=O)C(=O)NC2CCN(C(=O)c3ccc(Cl)cc3)CC2)c1OC (stereo not given),n,n,n,n,n,x,x
CCCOc1cc(CC(=O)NCc2ccco2)ccc1OC,n,n,n,n,n,x,x
CN(C)CCCOC(=O)C1c2ccccc2Oc2ccccc21,n,n,n,n,-8.5,92,91
NNc1nc2c(Cl)ccc(Cl)c2s1,n,n,n,n,n,x,x
CN1CCN(c2nc3c(c(=O)n(C)c(=O)n3C)n2Cc2cccc3ccccc23)CC1,n,n,n,n,n,x,x
C(=N\c1nc2ccccc2n1Cc1ccccc1)/c1cccs1,n,n,n,n,-9.78,76.0,40.8
Cn1c(=O)c2c(nc(N3CCOCC3)n2C/C=C/c2ccccc2)n(C)c1=O,n,n,n,n,n,x,x
Cc1ccc(S(=O)(=O)Nc2cccc(C(=O)NCC(c3ccco3)N(C)C)c2)cc1F (stereo not given),n,n,n,n,-8.16,66.0,83.8
CN(C)CCNC(C(=O)Nc1cc(Cl)cc(Cl)c1)c1ccccc1 (stereo not given),n,n,n,n,-9.7,91,49
NC(=O)C1Cc2ccccc2CN1S(=O)(=O)c1ccc(Cl)s1 (stereo not given),n,n,n,n,n,x,x
Cc1ccc(N(CC2CO2)S(=O)(=O)c2ccc([N+](=O)[O-])cc2)cc1 (stereo not given),7.4,n,n,n,n,x,x
CCOC(=O)COc1nc(-c2ccccc2)cc(-c2ccco2)c1C#N,n,n,n,n,-7.7,88,54
O=C(NCCN1CCOCC1)c1cc2ccccc2o1,n,n,n,n,n,x,x
C[n+]1cc(C(=O)N2CCCCC2)ccc1/C=C/c1c[nH]c2ccccc12,n,n,n,n,n,x,x
CC(=O)c1ccc(N2CCN(CC(O)COC(c3ccccc3)c3ccccc3C)CC2)cc1 (stereo not given),n,n,n,n,-11,94,83
Cc1ccc(CN2CCC(c3cc(-c4cccs4)n[nH]3)CC2)cc1,n,n,n,n,-17,91,68
COC(=O)C1=C(C)N(c2ccc(OC)cc2)C(C)=C(C(=O)OC)C1c1ccc(OC)cc1,n,n,n,n,-9,n,n
O=C(O)COc1ccccc1/C=N/NC(=O)CSc1nnc(SCc2cccc3ccccc23)s1,n,n,n,n,n,x,x
Cc1cc2oc(=O)c(CC(=O)NCCCN(C)C)c(C)c2c2occ(C(C)(C)C)c12,n,n,n,n,-7.9,90,51
O=C(Nc1ccc(Br)cc1)Nc1ccccc1F,n,n,n,n,n,x,x
Cc1cc(Cc2ccc([N+](=O)[O-])cc2)c(C)cn1,n,n,n,n,n,x,x
COc1ccc(-c2cc(C(=O)NNC(=S)NC(=O)c3c(-c4ccccc4)noc3C)[nH]n2)cc1,n,n,n,n,n,x,x
